Measurements: ChEMBL document CHEMBL3585281, “Antibacterial Labdane Diterpenoids from Vitex vestita” (2015)
Converted amounts (≈) assume the structure as drawn.

What was measured:
Format in all cases: functional
Bacillus cereus [1] = assay: Antibacterial activity against Bacillus cereus CIP 6624 after 18 hrs by agar dilution method; details: CIP 6624, 18 h
Method in brief: (§1)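 Agar-dilution MIC against Gram-positive strains. Compounds in DMSO, geometric dilutions giving final 100−0.75 mg/L in Mueller Hinton agar. Strains grown 18 h at 37 °C in trypticase soy broth, diluted in sterile water, spotted by Steers inoculator (about 1000 UFC/spot). Plates incubated 18 h at 37 °C; DMSO blank; ofloxacin positive control. MIC = lowest concentration with no visible growth.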

Bacillus cereus [2] = assay: Antibacterial activity against Bacillus cereus N190 after 18 hrs by agar dilution method; details: N190, 18 h; method in brief: as §1
Bacillus cereus [3] = assay: Antibacterial activity against Bacillus cereus N258 after 18 hrs by agar dilution method; details: N258, 18 h; method in brief: as §1
Bacillus cereus [4] = assay: Antibacterial activity against Bacillus cereus N349 after 18 hrs by agar dilution method; details: N349, 18 h; method in brief: as §1
Bacillus spizizenii = assay: Antibacterial activity against Bacillus subtilis ATCC 6633 after 18 hrs by agar dilution method; details: ATCC 6633, 18 h; method in brief: as §1
Corynebacterium striatum = assay: Antibacterial activity against Corynebacterium striatum N840 after 18 hrs by agar dilution method; details: N840, 18 h; method in brief: as §1
Enterococcus avium = assay: Antibacterial activity against Enterococcus avium CIP 104053 after 18 hrs by agar dilution method; details: CIP 104053, 18 h; method in brief: as §1
[5] = tested on: Enterococcus casseliflavus; assay: Antibacterial activity against Enterococcus casseliflavus N487 after 18 hrs by agar dilution method; details: N487, 18 h; method in brief: as §1
[6] = tested on: Enterococcus casseliflavus; assay: Antibacterial activity against Enterococcus casseliflavus CIP 103018 after 18 hrs by agar dilution method; details: CIP 103018, 18 h; method in brief: as §1
Enterococcus durans = assay: Antibacterial activity against Enterococcus durans CIP 104999 after 18 hrs by agar dilution method; details: CIP 104999, 18 h; method in brief: as §1
Enterococcus faecalis [7] = assay: Antibacterial activity against Enterococcus faecalis CIP 103214 after 18 hrs by agar dilution method; details: CIP 103214, 18 h; method in brief: as §1
Enterococcus faecalis [8] = assay: Antibacterial activity against Enterococcus faecalis CIP 104676 after 18 hrs by agar dilution method; details: CIP 104676, 18 h; method in brief: as §1
Enterococcus faecalis [9] = assay: Antibacterial activity against Enterococcus faecalis N491 after 18 hrs by agar dilution method; details: N491, 18 h; method in brief: as §1
Enterococcus faecalis [10] = assay: Antibacterial activity against Enterococcus faecalis N518 after 18 hrs by agar dilution method; details: N518, 18 h; method in brief: as §1
Enterococcus faecalis [11] = assay: Antibacterial activity against Enterococcus faecalis N520 after 18 hrs by agar dilution method; details: N520, 18 h; method in brief: as §1
Enterococcus faecium [12] = assay: Antibacterial activity against Enterococcus faecium CIP 103014 after 18 hrs by agar dilution method; details: CIP 103014, 18 h; method in brief: as §1
Enterococcus faecium [13] = assay: Antibacterial activity against Enterococcus faecium CIP 107387 after 18 hrs by agar dilution method; details: CIP 107387, 18 h; method in brief: as §1
Enterococcus faecium [14] = assay: Antibacterial activity against Enterococcus faecium N490 after 18 hrs by agar dilution method; details: N490, 18 h; method in brief: as §1
Enterococcus faecium [15] = assay: Antibacterial activity against Enterococcus faecium N507 after 18 hrs by agar dilution method; details: N507, 18 h; method in brief: as §1
Enterococcus faecium [16] = assay: Antibacterial activity against Enterococcus faecium N733 after 18 hrs by agar dilution method; details: N733, 18 h; method in brief: as §1
Enterococcus faecium [17] = assay: Antibacterial activity against Enterococcus faecium N823 after 18 hrs by agar dilution method; details: N823, 18 h; method in brief: as §1
Enterococcus gallinarum [18] = assay: Antibacterial activity against Enterococcus gallinarum CIP 105985 after 18 hrs by agar dilution method; details: CIP 105985, 18 h; method in brief: as §1
Enterococcus gallinarum [19] = assay: Antibacterial activity against Enterococcus gallinarum N489 after 18 hrs by agar dilution method; details: N489, 18 h; method in brief: as §1
Enterococcus gallinarum [20] = assay: Antibacterial activity against Enterococcus gallinarum N492 after 18 hrs by agar dilution method; details: N492, 18 h; method in brief: as §1
Enterococcus hirae = assay: Antibacterial activity against Enterococcus hirae CIP 5855 after 18 hrs by agar dilution method; details: CIP 5855, 18 h; method in brief: as §1
Listeria innocua = assay: Antibacterial activity against Listeria innocua E044 after 18 hrs by agar dilution method; details: E044, 18 h; method in brief: as §1
Listeria monocytogenes [21] = assay: Antibacterial activity against Listeria monocytogenes CIP 103575 after 18 hrs by agar dilution method; details: CIP 103575, 18 h; method in brief: as §1
Listeria monocytogenes [22] = assay: Antibacterial activity against Listeria monocytogenes N783 after 18 hrs by agar dilution method; details: N783, 18 h; method in brief: as §1
Listeria monocytogenes [23] = assay: Antibacterial activity against Listeria monocytogenes N836 after 18 hrs by agar dilution method; details: N836, 18 h; method in brief: as §1
Listeria monocytogenes [24] = assay: Antibacterial activity against Listeria monocytogenes N851 after 18 hrs by agar dilution method; details: N851, 18 h; method in brief: as §1
Staphylococcus aureus [25] = assay: Antibacterial activity against Staphylococcus aureus ATCC 25923 after 18 hrs by agar dilution method; details: ATCC 25923, 18 h; method in brief: as §1
Staphylococcus aureus [26] = assay: Antibacterial activity against Staphylococcus aureus ATCC 9144 oxford after 18 hrs by agar dilution method; method in brief: as §1
Staphylococcus aureus [27] = assay: Antibacterial activity against Staphylococcus aureus CIP 483 after 18 hrs by agar dilution method; details: CIP 483, 18 h; method in brief: as §1
Staphylococcus aureus [28] = assay: Antibacterial activity against Staphylococcus aureus CIP 53154 after 18 hrs by agar dilution method; details: CIP 53154, 18 h; method in brief: as §1
Staphylococcus aureus [29] = assay: Antibacterial activity against Staphylococcus aureus CIP 53156 after 18 hrs by agar dilution method; details: CIP 53156, 18 h; method in brief: as §1
Staphylococcus aureus [30] = assay: Antibacterial activity against Staphylococcus aureus CIP 5710 after 18 hrs by agar dilution method; details: CIP 5710, 18 h; method in brief: as §1
Staphylococcus aureus [31] = assay: Antibacterial activity against Staphylococcus aureus CIP 7625 after 18 hrs by agar dilution method; details: CIP 7625, 18 h; method in brief: as §1
Staphylococcus aureus [32] = assay: Antibacterial activity against Staphylococcus aureus CRBIP 2121 after 18 hrs by agar dilution method; details: CRBIP 2121, 18 h; method in brief: as §1
[33] = tested on: Staphylococcus epidermidis; assay: Antibacterial activity against Staphylococcus epidermidis CIP 53124 after 18 hrs by agar dilution method; details: CIP 53124, 18 h; method in brief: as §1
[34] = tested on: Staphylococcus haemolyticus; assay: Antibacterial activity against Staphylococcus haemolyticus CIP 8156 after 18 hrs by agar dilution method; details: CIP 8156, 18 h; method in brief: as §1
[35] = tested on: Staphylococcus intermedius; assay: Antibacterial activity against Staphylococcus intermedius N987 after 18 hrs by agar dilution method; details: N987, 18 h; method in brief: as §1
[36] = tested on: Staphylococcus lugdunensis; assay: Antibacterial activity against Staphylococcus lugdunensis ATCC 43809 after 18 hrs by agar dilution method; details: ATCC 43809, 18 h; method in brief: as §1
[37] = tested on: Staphylococcus saprophyticus; assay: Antibacterial activity against Staphylococcus saprophyticus CIP 76125 after 18 hrs by agar dilution method; details: CIP 76125, 18 h; method in brief: as §1
[38] = tested on: Staphylococcus saprophyticus; assay: Antibacterial activity against Staphylococcus saprophyticus E260 after 18 hrs by agar dilution method; details: E260, 18 h; method in brief: as §1
Mammaliicoccus sciuri = assay: Antibacterial activity against Staphylococcus sciuri N993 after 18 hrs by agar dilution method; details: N993, 18 h; method in brief: as §1
Streptococcus agalactiae = assay: Antibacterial activity against Streptococcus agalactiae CIP 103227 after 18 hrs by agar dilution method; details: ATCC 13813, 18 h; method in brief: as §1
MRC5 [39] = assay: Cytotoxicity against human MRC5 cells assessed as growth inhibition at 10^-5 M after 72 hrs by MTS assay relative to control; details: MRC5, 72 h, read-out: GI
Method in brief: (§2)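 Cells from ATCC; HCT-116 grown in RPMI 1640 and MRC5 in DMEM, each with 10% FCS and 1% glutamine, 37 °C, 5% CO2. Seeded at 2.5 × 10^3 cells/well, cultured 24 h, then exposed to compounds at 1 and 10 μM final for 72 h. MTS read-out, absorbance 490 nm; percent index from treated/control OD490 × 100, three experiments.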

MRC5 [40] = assay: Cytotoxicity against human MRC5 cells assessed as growth inhibition at 10^-6 M after 72 hrs by MTS assay relative to control; details: MRC5, 72 h, read-out: GI; method in brief: as §2
HCT-116 [41] = assay: Cytotoxicity against human HCT116 cells assessed as growth inhibition at 10^-5 M after 72 hrs by MTS assay relative to control; details: HCT-116, 72 h, read-out: GI; method in brief: as §2
HCT-116 [42] = assay: Cytotoxicity against human HCT116 cells assessed as growth inhibition at 10^-6 M after 72 hrs by MTS assay relative to control; details: HCT-116, 72 h, read-out: GI; method in brief: as §2

C=C1CC[C@H]2C(C)(C)CCC[C@]2(C)[C@H]1C[C@@H](O)C1=CC(=O)OC1O (stereo not given in full)
MIC (Bacillus cereus [1]): 12 µM (≈ 4.01 µg/mL)
MIC (Bacillus cereus [2]): 6 µM (≈ 2.01 µg/mL)
MIC (Bacillus cereus [3]): 6 µM (≈ 2.01 µg/mL)
MIC (Bacillus cereus [4]): 6 µM (≈ 2.01 µg/mL)
MIC (Bacillus spizizenii): 6 µM (≈ 2.01 µg/mL)
MIC (Corynebacterium striatum): 24 µM (≈ 8.03 µg/mL)
MIC (Enterococcus avium): 48 µM (≈ 16.1 µg/mL)
MIC [5]: 96 µM (≈ 32.1 µg/mL)
MIC [6]: 96 µM (≈ 32.1 µg/mL)
MIC (Enterococcus durans): 24 µM (≈ 8.03 µg/mL)
MIC (Enterococcus faecalis [7]): 96 µM (≈ 32.1 µg/mL)
MIC (Enterococcus faecalis [8]): 24 µM (≈ 8.03 µg/mL)
MIC (Enterococcus faecalis [9]): 24 µM (≈ 8.03 µg/mL)
MIC (Enterococcus faecalis [10]): 96 µM (≈ 32.1 µg/mL)
MIC (Enterococcus faecalis [11]): 48 µM (≈ 16.1 µg/mL)
MIC (Enterococcus faecium [12]): 96 µM (≈ 32.1 µg/mL)
MIC (Enterococcus faecium [13]): 96 µM (≈ 32.1 µg/mL)
MIC (Enterococcus faecium [14]): 48 µM (≈ 16.1 µg/mL)
MIC (Enterococcus faecium [15]): 96 µM (≈ 32.1 µg/mL)
MIC (Enterococcus faecium [16]): 96 µM (≈ 32.1 µg/mL)
MIC (Enterococcus faecium [17]): 96 µM (≈ 32.1 µg/mL)
MIC (Enterococcus gallinarum [18]): 96 µM (≈ 32.1 µg/mL)
MIC (Enterococcus gallinarum [19]): 24 µM (≈ 8.03 µg/mL)
MIC (Enterococcus gallinarum [20]): 48 µM (≈ 16.1 µg/mL)
MIC (Enterococcus hirae): 96 µM (≈ 32.1 µg/mL)
MIC (Listeria innocua): 48 µM (≈ 16.1 µg/mL)
MIC (Listeria monocytogenes [21]): 24 µM (≈ 8.03 µg/mL)
MIC (Listeria monocytogenes [22]): 48 µM (≈ 16.1 µg/mL)
MIC (Listeria monocytogenes [23]): 24 µM (≈ 8.03 µg/mL)
MIC (Listeria monocytogenes [24]): 48 µM (≈ 16.1 µg/mL)
MIC (Staphylococcus aureus [25]): 24 µM (≈ 8.03 µg/mL)
MIC (Staphylococcus aureus [26]): 24 µM (≈ 8.03 µg/mL)
MIC (Staphylococcus aureus [27]): 12 µM (≈ 4.01 µg/mL)
MIC (Staphylococcus aureus [28]): 24 µM (≈ 8.03 µg/mL)
MIC (Staphylococcus aureus [29]): 12 µM (≈ 4.01 µg/mL)
MIC (Staphylococcus aureus [30]): 24 µM (≈ 8.03 µg/mL)
MIC (Staphylococcus aureus [31]): 24 µM (≈ 8.03 µg/mL)
MIC (Staphylococcus aureus [32]): 12 µM (≈ 4.01 µg/mL)
MIC [33]: 12 µM (≈ 4.01 µg/mL)
MIC [34]: 6 µM (≈ 2.01 µg/mL)
MIC [35]: 12 µM (≈ 4.01 µg/mL)
MIC [36]: 24 µM (≈ 8.03 µg/mL)
MIC [37]: 24 µM (≈ 8.03 µg/mL)
MIC [38]: 24 µM (≈ 8.03 µg/mL)
MIC (Mammaliicoccus sciuri): 48 µM (≈ 16.1 µg/mL)
MIC (Streptococcus agalactiae): 12 µM (≈ 4.01 µg/mL)
inhibition of growth at 10 µM (MRC5 [39]): 95%
inhibition of growth at 1 µM (MRC5 [40]): 22%
inhibition of growth at 10 µM (HCT-116 [41]): 87%
inhibition of growth at 1 µM (HCT-116 [42]): 0%
